The nature of data set [1]: Plasma level after 1 hr following 10 mg/kg dose ip. In kind it is ADME, organism-based. The settings on record: rat, read-out: Level. Also on record: dose 10 mg/kg, route intraperitoneal. In outline:
(§1)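 Rats were dosed ip at 10 mg/kg in PEG 400/water (1:1 v/v), given as a solution or a suspension. Receptor occupancy, hippocampus drug level and plasma drug level were measured 1 h after dosing.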

Data set [2] can be described thus: Level in rat brain after 1 hr following 10 mg/kg dose ip. Type of data set: ADME, organism-based. On the set-up: dose 10 mg/kg, route intraperitoneal. The conditions noted are these: read-out: Level. In short, it runs like this: as §1
Data set [3] concerns the target T1, Metabotropic glutamate receptor 5 (Rattus norvegicus, UniProt P31424). The data set is described as follows: Binding affinity towards Metabotropic glutamate receptor was determined by displacing [3H]3-methoxy-5-(pyridin-2-ylethynyl)pyridine from rat cortical membranes. In short, it runs like this:
(§2)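 Radioligand displacement of [³H]-3-methoxy-5-(pyridin-2-ylethynyl)pyridine used rat cortical membranes. Values come from n = 2–4 determinations, with SD < ±25%.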

Data set [4] deals with T2, Metabotropic glutamate receptor 5 (Homo sapiens, UniProt P41594). The data set is described as follows: Antagonistic activity against Metabotropic glutamate receptor 5 in [Ca2+] flux assay using glutamate (10 uM) as agonist. In kind it is functional. In outline: (§3)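 Functional mGlu5 antagonism was read as Ca²⁺ flux, with glutamate at 10 μM as agonist. Values come from n = 2–4 determinations, with SD < ±25%.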
T2 sequence (P41594 whole entry): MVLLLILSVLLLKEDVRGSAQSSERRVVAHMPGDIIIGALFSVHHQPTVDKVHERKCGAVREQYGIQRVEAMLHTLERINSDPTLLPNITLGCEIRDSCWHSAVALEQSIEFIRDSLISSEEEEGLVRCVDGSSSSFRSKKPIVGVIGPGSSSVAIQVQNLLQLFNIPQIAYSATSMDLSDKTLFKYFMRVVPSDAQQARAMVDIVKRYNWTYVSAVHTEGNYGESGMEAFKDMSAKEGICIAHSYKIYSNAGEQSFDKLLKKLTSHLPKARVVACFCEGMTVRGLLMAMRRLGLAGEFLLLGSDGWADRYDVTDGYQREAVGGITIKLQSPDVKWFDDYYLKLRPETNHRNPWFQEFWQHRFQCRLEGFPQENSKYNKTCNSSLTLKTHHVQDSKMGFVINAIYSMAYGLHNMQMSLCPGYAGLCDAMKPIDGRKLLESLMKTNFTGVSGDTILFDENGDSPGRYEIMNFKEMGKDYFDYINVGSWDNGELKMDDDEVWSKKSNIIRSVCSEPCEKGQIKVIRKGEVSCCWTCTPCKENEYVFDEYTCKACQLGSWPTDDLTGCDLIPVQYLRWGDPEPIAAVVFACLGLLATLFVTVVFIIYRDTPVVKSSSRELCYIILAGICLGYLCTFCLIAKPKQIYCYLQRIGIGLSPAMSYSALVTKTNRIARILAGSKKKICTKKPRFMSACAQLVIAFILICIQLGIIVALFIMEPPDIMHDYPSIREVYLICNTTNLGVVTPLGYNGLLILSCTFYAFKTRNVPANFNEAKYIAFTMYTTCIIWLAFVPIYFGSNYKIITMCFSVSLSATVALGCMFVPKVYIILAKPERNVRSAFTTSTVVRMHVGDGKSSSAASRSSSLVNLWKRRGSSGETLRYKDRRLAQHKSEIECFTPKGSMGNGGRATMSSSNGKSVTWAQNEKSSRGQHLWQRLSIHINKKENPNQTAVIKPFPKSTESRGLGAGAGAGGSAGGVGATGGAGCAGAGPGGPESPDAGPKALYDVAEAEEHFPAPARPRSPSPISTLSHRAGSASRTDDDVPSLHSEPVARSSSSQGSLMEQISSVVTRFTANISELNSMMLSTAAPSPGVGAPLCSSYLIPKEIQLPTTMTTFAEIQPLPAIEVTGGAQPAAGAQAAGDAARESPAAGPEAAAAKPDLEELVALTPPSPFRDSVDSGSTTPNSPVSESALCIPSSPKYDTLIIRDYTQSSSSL

Data set [5] concerns the target Metabotropic glutamate receptor 5 (Rattus norvegicus) (UniProt P31424). The data set is described as follows: Percent occupancy of the Metabotropic glutamate receptor 5 by the [3H]3-methoxy-5-(pyridin-2-ylethynyl)pyridine ligand 1 hr post-administration of 10 mg/kg compound ip. Type of data set: organism-based. On the set-up: dose 10 mg/kg. In outline:
as §1

Data set [6] can be described thus: Maximum concentration after i.v. dosing at 1 mg/kg, p.o. dosing at 1 mg/kg. In solution of PEG 400/water in dog. Type of data set: ADME, organism-based, Canis lupus familiaris. The settings on record: in vivo, po.
Data set [7] can be described thus: Oral bioavailability after i.v. dosing at 2 mg/kg, p.o. dosing at 10 mg/kg. In solution of PEG 400/water in rat. Type of data set: ADME, organism-based. The conditions noted are these: in vivo. In short, it runs like this: (§4)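 Rats were dosed iv at 2 mg/kg and orally at 10 mg/kg, in solution in PEG 400/water (1:1 v/v).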
A short description of data set [8]: Maximum concentration after i.v. dosing at 2 mg/kg, p.o. dosing at 10 mg/kg. In solution of PEG 400/water in rat. Type of data set: ADME, organism-based. The settings on record: in vivo, po. In outline: as §4
Data set [9] can be described thus: Oral bioavailability after i.v. dosing at 1 mg/kg, p.o. dosing at 1 mg/kg. In solution of PEG 400/water in dog. Type of data set: ADME, organism-based, Canis lupus familiaris. The settings on record: in vivo.
Data set [10] in a line: Volume of distribution after i.v. dosing at 1 mg/kg, p.o. dosing at 1 mg/kg. In solution of PEG 400/water in monkey. Type of data set: ADME, organism-based. The settings on record: cercopithecidae, in vivo, iv.
Data set [11] can be described thus: Plasma clearance after i.v. dosing at 1 mg/kg, p.o. dosing at 1 mg/kg. In solution of PEG 400/water in monkey. Type of data set: ADME, organism-based. The settings on record: cercopithecidae, iv, read-out: Clp.
Data set [12] is described as follows: Half life after i.v. dosing at 2 mg/kg, p.o. dosing at 10 mg/kg. In solution of PEG 400/water in rat. The conditions noted are these: in vivo. In kind it is ADME, organism-based. In outline:
as §4

Data set [13] can be described thus: Oral bioavailability after i.v. dosing at 1 mg/kg, p.o. dosing at 1 mg/kg. In solution of PEG 400/water in monkey. Type of data set: ADME, organism-based. The settings on record: cercopithecidae, in vivo.
Data set [14] in a line: Maximum concentration after i.v. dosing at 1 mg/kg, p.o. dosing at 1 mg/kg. In solution of PEG 400/water in monkey. Type of data set: ADME, organism-based. The settings on record: cercopithecidae, in vivo, po.
Data set [15] is described as follows: Plasma clearance after i.v. dosing at 1 mg/kg, p.o. dosing at 1 mg/kg. In solution of PEG 400/water in dog. In kind it is ADME, organism-based, Canis lupus familiaris. The conditions noted are these: iv, read-out: Clp.
Data set [16] in a line: Plasma clearance after i.v. dosing at 2 mg/kg, p.o. dosing at 10 mg/kg. In solution of PEG 400/water in rat. In kind it is ADME, organism-based. The settings on record: iv, read-out: Clp. In outline:
as §4

Data set [17] is described as follows: Half life after i.v. dosing at 1 mg/kg, p.o. dosing at 1 mg/kg. In solution of PEG 400/water in monkey. Type of data set: ADME, organism-based. The settings on record: cercopithecidae, in vivo.
A short description of data set [18]: Half life after i.v. dosing at 1 mg/kg, p.o. dosing at 1 mg/kg. In solution of PEG 400/water in dog. Type of data set: ADME, organism-based, Canis lupus familiaris. The settings on record: in vivo.
Data set [19] can be described thus: Volume of distribution after i.v. dosing at 1 mg/kg, p.o. dosing at 1 mg/kg. In solution of PEG 400/water in dog. The conditions noted are these: in vivo, iv. Type of data set: ADME, organism-based, Canis lupus familiaris.
Data set [20] is described as follows: Volume of distribution after i.v. dosing at 2 mg/kg, p.o. dosing at 10 mg/kg. In solution of PEG 400/water in rat. In kind it is ADME, organism-based. The conditions noted are these: in vivo, iv. In short, it runs like this: as §4
Data set [21] deals with T2, Metabotropic glutamate receptor 5. Description: Antagonistic activity against Metabotropic glutamate receptor 5 in [Ca2+] flux assay using glutamate (10 uM) as agonist; NA=Not active. Type of data set: functional. In outline: as §3
Data set [22] has as its target T1, Metabotropic glutamate receptor 5. Description: Binding affinity towards Metabotropic glutamate receptor was determined by displacing [3H]3-methoxy-5-(pyridin-2-ylethynyl)pyridine from rat cortical membranes; NA=Not active. In outline:
as §2

Data on 14 molecules can be found in ChEMBL document CHEMBL1138008, “2-(2-[3-(pyridin-3-yloxy)phenyl]-2H-tetrazol-5-yl) pyridine: a highly potent, orally active, metabotropic glutamate subtype 5 (mGlu5) receptor antagonist” (Bioorg Med Chem Lett, 2004).

Metabotropic glutamate receptor 5 (Rattus norvegicus), sequence (P31424 21-1203 limits assumed): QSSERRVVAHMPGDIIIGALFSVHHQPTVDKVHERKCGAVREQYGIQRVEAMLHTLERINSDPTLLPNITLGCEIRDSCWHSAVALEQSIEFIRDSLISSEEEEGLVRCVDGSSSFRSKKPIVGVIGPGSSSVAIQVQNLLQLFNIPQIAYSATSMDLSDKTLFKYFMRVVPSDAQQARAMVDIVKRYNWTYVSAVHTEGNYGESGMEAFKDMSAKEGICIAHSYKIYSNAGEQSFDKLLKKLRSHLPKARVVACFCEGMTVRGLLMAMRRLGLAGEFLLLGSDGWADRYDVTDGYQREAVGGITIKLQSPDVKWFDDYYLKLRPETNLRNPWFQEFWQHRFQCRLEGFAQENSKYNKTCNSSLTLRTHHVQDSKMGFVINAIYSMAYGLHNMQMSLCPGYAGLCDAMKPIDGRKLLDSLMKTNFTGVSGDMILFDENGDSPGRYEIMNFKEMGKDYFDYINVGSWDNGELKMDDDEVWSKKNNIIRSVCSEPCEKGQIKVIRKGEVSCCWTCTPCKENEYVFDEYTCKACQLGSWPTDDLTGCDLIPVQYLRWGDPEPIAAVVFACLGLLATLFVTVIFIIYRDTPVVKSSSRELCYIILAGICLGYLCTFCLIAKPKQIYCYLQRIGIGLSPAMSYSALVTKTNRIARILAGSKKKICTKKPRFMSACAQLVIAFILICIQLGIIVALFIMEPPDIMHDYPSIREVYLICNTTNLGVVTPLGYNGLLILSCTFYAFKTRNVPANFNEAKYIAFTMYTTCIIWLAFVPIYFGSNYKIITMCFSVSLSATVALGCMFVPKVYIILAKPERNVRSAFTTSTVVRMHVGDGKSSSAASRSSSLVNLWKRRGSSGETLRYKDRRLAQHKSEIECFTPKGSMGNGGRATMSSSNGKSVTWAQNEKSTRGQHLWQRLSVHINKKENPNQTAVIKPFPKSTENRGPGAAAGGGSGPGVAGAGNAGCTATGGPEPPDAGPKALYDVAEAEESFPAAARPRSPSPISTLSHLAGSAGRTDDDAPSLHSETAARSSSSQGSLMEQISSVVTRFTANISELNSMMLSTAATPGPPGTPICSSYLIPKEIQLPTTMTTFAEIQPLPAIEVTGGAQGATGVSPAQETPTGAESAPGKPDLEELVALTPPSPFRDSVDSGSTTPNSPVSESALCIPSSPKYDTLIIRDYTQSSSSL
T1 sequence (P31424 whole entry): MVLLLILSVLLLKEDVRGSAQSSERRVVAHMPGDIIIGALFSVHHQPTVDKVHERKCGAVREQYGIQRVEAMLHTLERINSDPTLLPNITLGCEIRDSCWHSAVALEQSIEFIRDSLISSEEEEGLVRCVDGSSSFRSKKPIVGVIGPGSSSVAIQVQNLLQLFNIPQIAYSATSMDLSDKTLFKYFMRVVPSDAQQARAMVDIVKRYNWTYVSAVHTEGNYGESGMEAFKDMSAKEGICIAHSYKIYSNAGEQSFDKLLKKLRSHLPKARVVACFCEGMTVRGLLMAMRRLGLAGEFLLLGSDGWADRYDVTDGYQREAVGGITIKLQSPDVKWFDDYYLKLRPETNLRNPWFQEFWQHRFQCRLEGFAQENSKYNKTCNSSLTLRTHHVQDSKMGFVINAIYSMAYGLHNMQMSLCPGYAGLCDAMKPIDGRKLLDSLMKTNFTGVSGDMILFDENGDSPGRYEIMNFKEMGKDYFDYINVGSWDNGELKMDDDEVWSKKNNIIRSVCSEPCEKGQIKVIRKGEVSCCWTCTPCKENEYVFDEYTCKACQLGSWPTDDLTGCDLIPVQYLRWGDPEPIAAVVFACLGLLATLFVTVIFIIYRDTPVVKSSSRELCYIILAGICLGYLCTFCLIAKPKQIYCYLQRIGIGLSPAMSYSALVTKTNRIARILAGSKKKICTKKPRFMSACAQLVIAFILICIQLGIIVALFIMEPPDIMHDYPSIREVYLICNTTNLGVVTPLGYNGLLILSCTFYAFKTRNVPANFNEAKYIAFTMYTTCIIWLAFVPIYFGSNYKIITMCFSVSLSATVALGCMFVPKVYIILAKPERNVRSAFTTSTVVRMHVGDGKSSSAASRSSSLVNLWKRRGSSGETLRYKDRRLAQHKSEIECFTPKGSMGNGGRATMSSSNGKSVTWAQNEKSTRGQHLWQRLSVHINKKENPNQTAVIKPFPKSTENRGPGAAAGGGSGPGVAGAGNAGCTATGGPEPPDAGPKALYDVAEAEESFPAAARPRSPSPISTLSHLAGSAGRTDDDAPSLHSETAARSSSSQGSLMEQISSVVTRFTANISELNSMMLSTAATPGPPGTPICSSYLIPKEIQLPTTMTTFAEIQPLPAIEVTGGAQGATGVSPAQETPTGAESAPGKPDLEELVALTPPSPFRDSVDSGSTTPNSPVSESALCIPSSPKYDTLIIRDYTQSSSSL

For the molecule `Fc1cc(Sc2cccnc2)cc(-n2nnc(-c3ccccn3)n2)c1`, the figures for the concentration at 1 h in data set [1] and in data set [2] were 3.4 µM and 1.5 µM, respectively. Also, the Ki (commonly a dissociation constant, usually derived from enzyme kinetics or from competition with a known ligand) in data set [3] was 0.016 µM. Further, the IC50 (as a rule, the concentration that inhibits the measured activity by half) in data set [4] worked out at 0.013 µM. The same molecule showed an Occupancy in [5] of 83%.
Regarding `c1ccc(Oc2cccc(-n3nnc(-c4ccccn4)n3)c2)cc1`, the affinity in data set [3] corresponds to a Ki of 0.617 µM. The IC50 in data set [4] was 1.46 µM.
In the same order, the values of `c1ccc(-c2nnn(-c3ccc(Oc4cccnc4)cc3)n2)nc1` are 0.633 µM and 0.737 µM.
The molecule `c1ccc(-c2nnn(-c3cccc(Oc4cccnc4)c3)n2)nc1` showed an inhibition constant (Ki) in [3] of 0.059 µM. For the same molecule, in data set [4], the IC50 was 0.03 µM. Also, the Occupancy in data set [5] turned out to be 60%.
For `Fc1cc(Oc2cccnc2)cc(-n2nnc(-c3ccccn3)n2)c1`, the figures for the Cmax in data set [6], in [8] and in [14] were 1.4 µM, 11 µM and 0.3 µM, respectively. Also, the bioavailability (in general, dose-corrected exposure relative to a reference, in per cent) is 100% in [7], 54% in [9] and 27% in data set [13]. The concentration at 1 h in data set [1] is 7.4 µM; in [2], 6.7 µM. Also, the values for the Vd in data set [10], in data set [19] and in [20] were 0.7 L/kg, 1.5 L/kg and 22 L/kg, respectively. The clearance stood at 0.462 L/h/kg in [11], 0.84 L/h/kg in data set [15] and 1.26 L/h/kg in data set [16]. Besides, the half-life (usually how long it takes for the measured level to halve) in [12] is 2.7 h; in data set [17], 2.5 h; in data set [18] it was 2.3 h. Further, the Ki in data set [3] worked out at 0.012 µM. The IC50 in data set [4] was found to be 0.0067 µM.
As for `CN(c1cccnc1)c1cc(F)cc(-n2nnc(-c3ccccn3)n2)c1`, the concentration at 1 h in data set [1] was found to be 3.5 µM; in data set [2], 4.9 µM. For the same molecule, the Ki in [3] turned out to be 0.03 µM. Moreover, in [4], the IC50 stood at 0.022 µM. Besides, in data set [5], the Occupancy was found to be 58%.
With `N#Cc1cc(F)cc(-n2nnc(-c3ccccn3)n2)c1`, the figures for the concentration at 1 h in [1] and in [2] were 8.7 µM and 9.7 µM, respectively. Also, in [4], the half-maximal inhibitory concentration (IC50) turned out to be 0.0039 µM. For the same molecule, in [5], the Occupancy was 97%.
With `N#Cc1cccc(-n2nnc(-c3ccccn3)n2)c1`, the concentration at 1 h in [1] was found to be 13 µM; in data set [2], 12 µM. The Ki in data set [3] amounted to 0.186 µM. Moreover, in data set [4], the IC50 amounted to 0.073 µM. The same molecule came in with an Occupancy in data set [5] of 96%.
Molecule `Fc1cc(-n2nnc(-c3ccccn3)n2)cc(-n2ccc3cccnc32)c1` came in with a Ki in data set [3] of 0.025 µM. For the same molecule, the IC50 in [4] is 0.016 µM.
Regarding `c1ccc(-c2nnn(-c3ccccc3Oc3cccnc3)n2)nc1`, the IC50 in data set [4] turned out to be 1.58 µM.
Regarding `Fc1cc(Cc2cccnc2)cc(-n2nnc(-c3ccccn3)n2)c1`, the concentration at 1 h in data set [1] amounted to 0.9 µM; in data set [2], 2.7 µM. In addition, in data set [3], the Ki worked out at 0.038 µM. Further, the IC50 in data set [4] amounted to 0.017 µM. In data set [5], this molecule had an Occupancy of 43%.
`c1ccc(-c2nnn(-c3cccc(Oc4ccncc4)c3)n2)nc1`: in [21], the IC50 entry is on record as “Not Active”. Besides, the Ki result in data set [22] was “Not Active”.
`c1ccc(Oc2cccc(-n3nnc(-c4ccccn4)n3)c2)nc1` gave a Ki in [3] of 0.633 µM. In addition, the IC50 in [4] stood at 2.86 µM.
In the same order, the values of `Fc1cc(Nc2cccnc2)cc(-n2nnc(-c3ccccn3)n2)c1` are 0.029 µM and 0.124 µM.
